According to PMC2873867 (Journal of inorganic biochemistry, 2009):
Changes are numbered by the printed parent chain. Read-outs that look alike come from different tables or passages of the source.

Assays:
LYP C129S = target: T1, LYP C129S (Homo sapiens, UniProt Q9Y2R2, C129S); test: Enzyme inhibition assay; assay type: biochemical; settings: 5 nM enzyme, 1.5 μM DiFMUP
T1 sequence (Q9Y2R2 24-289 C129S limits assumed): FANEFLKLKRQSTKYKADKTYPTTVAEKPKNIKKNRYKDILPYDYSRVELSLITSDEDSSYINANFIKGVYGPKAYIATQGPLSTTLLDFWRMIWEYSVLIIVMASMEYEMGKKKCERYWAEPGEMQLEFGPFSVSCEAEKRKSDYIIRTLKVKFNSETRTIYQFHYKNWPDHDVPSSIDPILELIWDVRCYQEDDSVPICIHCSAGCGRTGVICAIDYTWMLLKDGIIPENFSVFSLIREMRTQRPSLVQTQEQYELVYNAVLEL
How it was run: (§1)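 Single-mutant catalytic domains (C129S or C231S) at 5 nM final, each activated 30 min with 0.1 mM DTT. Triplicate kinetic fluorescence (360/455 nm, every 60 s, 30 min), averaged, converted to DiFMU by standard curve.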

LYP C231S = target: T2, LYP C231S (Homo sapiens, UniProt Q9Y2R2, C231S); test: Enzyme inhibition assay; assay type: biochemical; settings: 5 nM enzyme, 1.5 μM DiFMUP
T2 sequence (Q9Y2R2 24-289 C231S limits assumed): T1 sequence (Q9Y2R2 24-289 C129S limits assumed) with S106C, C208S
How it was run: as §1

LYP C129/231S [1] = target: T3, LYP C129/231S (Homo sapiens, UniProt Q9Y2R2, C129S/C231S); test: Enzyme inhibition assay; assay type: biochemical
T3 sequence (Q9Y2R2 24-289 C129S/C231S limits assumed): T1 sequence (Q9Y2R2 24-289 C129S limits assumed) with C208S
How it was run: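 LYP C129S/C231S catalytic domain at 20 nM final, preactivated with 0.1 mM DTT for 1 h. Test compound and 1.5 μM DiFMUP added in DMSO (5% final). Fluorescence (ex 360/em 455 nm) read every 60 s for 30 min, in triplicate, averaged, converted to DiFMU via standard curve.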

LYP [2] = target: T4, LYP (Homo sapiens, UniProt Q9Y2R2); test: Mode of inhibition assay; assay type: biochemical
T4 sequence (Q9Y2R2 24-289 limits assumed): T1 sequence (Q9Y2R2 24-289 C129S limits assumed) with S106C
How it was run: (§2)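 Catalytic domains (LYP and PTP-PEST 5 nM; LYP C129/231S 20 nM) in pH 6.5 Tris/NaCl/EDTA/DTT/Brij 35 buffer at room temperature. Activity measured across a series of DiFMUP concentrations with no test compound or several fixed test compound concentrations, triplicate at each substrate level. Reciprocal rate plotted against reciprocal substrate concentration for each inhibitor level (Lineweaver–Burk).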

PTP-PEST [3] = target: T5, PTP-PEST (Homo sapiens, UniProt Q05209); test: Mode of inhibition assay; assay type: biochemical
T5 sequence (Q05209 28-293 limits assumed): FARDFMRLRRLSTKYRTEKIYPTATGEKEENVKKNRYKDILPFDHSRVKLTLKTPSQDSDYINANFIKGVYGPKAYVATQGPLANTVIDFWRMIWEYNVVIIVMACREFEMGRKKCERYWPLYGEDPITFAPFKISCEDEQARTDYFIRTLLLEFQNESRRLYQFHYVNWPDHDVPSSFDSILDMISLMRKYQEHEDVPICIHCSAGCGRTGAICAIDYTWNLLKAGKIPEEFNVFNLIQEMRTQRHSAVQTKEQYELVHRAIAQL
How it was run: as §2

LYP C129/231S [4] = target: T3, LYP C129/231S; test: Mode of inhibition assay; assay type: biochemical
How it was run: as §2

Jurkat TAg cells = test: Inhibition studies with JTAg cells; assay type: cell-based; settings: 50 μM, 1 h, western blot
How it was run: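 Jurkat TAg cells kept in log growth in supplemented RPMI 1640 (10% FBS). 20×10^6 cells treated for 1 h at room temperature with 50 μM test compound or DMSO (<2%), then split and stimulated 2 min with C305 hybridoma supernatant or left unstimulated. NP-40 lysates, Bradford-normalised, run on 10% SDS–PAGE. Blots probed for pLck Y394/Y505, pZAP-70 Y319 and pERK against total-protein controls, developed by ECL.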

LYP [5] = target: T4, LYP; settings: wild-type LYP; cited from earlier work
PTP-PEST [6] = target: T5, PTP-PEST; settings: cited from earlier work
HePTP = settings: cited from earlier work
CD45 = settings: cited from earlier work
[7] = read-out: Calculated Ki, from Lineweaver-Burk data
[8] = read-out: Estimated Ki from Dixon plot, Ki = -intersection point

## N#CCC[PH](CCC#N)([Au][Cl])c1ccccc1 [Complex 1, bis(cyanoethyl)phenylphosphine–Au(I)–Cl]
LYP C129S
  IC50: 4 ± 0.2 µM
LYP C231S
  IC50: 4 ± 0.8 µM
LYP C129/231S [1]; LYP C129/231S, 20 nM enzyme, 1.5 μM DiFMUP
  IC50: 40 ± 4 µM
LYP C129/231S [1]; fold higher
  IC50 of LYP C129/231S relative to wild-type LYP and single mutants: roughly 10 fold
LYP [2]; Lineweaver-Burk plot
  Mode of inhibition: competitive inhibition
LYP [2]; [7]
  Ki: 2.38 ± 1.1 µM
LYP [2]; [8]
  Ki: ~1.2 µM
PTP-PEST [3]; Lineweaver-Burk plot
  Mode of inhibition: competitive inhibition
PTP-PEST [3]; [7]
  Ki: 53.3 ± 16.3 µM
PTP-PEST [3]; [8]
  Ki: ~80 µM
LYP C129/231S [4]; Lineweaver-Burk plot
  Mode of inhibition: mixed-type inhibition
LYP C129/231S [4]; [7]
  Ki: 58.6 ± 5.3 µM
LYP C129/231S [4]; [8]
  Ki: ~70 µM
Jurkat TAg cells; JTAg cells
  Phosphorylation of Lck at Y505 (cellular CD45 inhibition): no change in phosphorylation levels at position Y505
Jurkat TAg cells; TCR stimulated JTAg cells
  Phosphorylation of ERK1/2: increased phosphorylation levels
  Phosphorylation of Lck at Y394 (cellular LYP inhibition): increase in phosphorylation at Y394
  Phosphorylation of ZAP-70: increased phosphorylation levels
LYP [5]
  IC50: 3.5 ± 0.1 µM
PTP-PEST [6]
  IC50: > 80 µM
HePTP
  IC50: > 50 µM
CD45
  IC50: > 70 µM
